Laboratory results reported in ChEMBL document CHEMBL1134387, “Synthesis and biodistribution of a new oxo-technetium-99m bis(aminothiol) complex as a potential melanoma tracer” (J Med Chem, 2001).

How the values were obtained:
Type in all cases: ADME, organism-based
Mus musculus [1] = experiment: Tumor to liver radioactivity ratio was determined in mice at 24 hr after (iv) administration in presence of [125I]-BZA; conditions: in vivo
Mus musculus [2] = experiment: Tumor to blood radioactivity ratio was determined in mice at 6 hr after (iv) administration in presence of [125I]-BZA; conditions: tumour
Mus musculus [3] = experiment: Tumor to blood radioactivity ratio was determined in mice at 3h after (iv) administration in presence of [125I]-BZA; conditions: tumour
Mus musculus [4] = experiment: Tumor to blood radioactivity ratio was determined in mice at 1 hr after (iv) administration in presence of [125I]-BZA; conditions: tumour
Mus musculus [5] = experiment: Tumor to blood radioactivity ratio was determined in mice at 24 hr after (iv) administration in presence of [125I]-BZA; conditions: tumour
Mus musculus [6] = experiment: Tumor to liver radioactivity ratio was determined in mice at 1 hr after (iv) administration in presence of [125I]-BZA; conditions: in vivo
Mus musculus [7] = experiment: Tumor to lung radioactivity ratio was determined in mice at 3h after (iv) administration in presence of [125I]-BZA; conditions: in vivo
Mus musculus [8] = experiment: Tumor to liver radioactivity ratio was determined in mice at 6 hr after (iv) administration in presence of [125I]-BZA; conditions: in vivo
Mus musculus [9] = experiment: Biodistribution in tumor was determined at 6 hr in mice bearing C57B16 murine melanoma after (i.v.) administration; conditions: in vivo, iv
Procedure, shortened: (§1)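 C57 mice carrying B16 melanotic melanoma, implanted s.c. as 5×10^5 viable cells. Tumours were palpable after 10 days. Mice received 0.74 MBq of the 99mTc-labeled complex by tail-vein injection. Groups of n = 3 were killed by exsanguination at each time point. Weighed tissue aliquots were gamma-counted immediately and expressed as decay-corrected %ID/g, mean ± sem.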

Mus musculus [10] = experiment: Tumor to lung radioactivity ratio was determined in mice at 24 hr after (iv) administration in presence of [125I]-BZA; conditions: in vivo
Mus musculus [11] = experiment: Biodistribution in tumor was determined at 24 hr in mice bearing C57B16 murine melanoma after (i.v.) administration; conditions: in vivo, iv; procedure, shortened: as §1
Mus musculus [12] = experiment: Biodistribution in tumor was determined at 1 hr in mice bearing C57B16 murine melanoma after (i.v.) administration; conditions: in vivo, iv; procedure, shortened: as §1
Mus musculus [13] = experiment: Tumor to lung radioactivity ratio was determined in mice at 6 hr after (iv) administration in presence of [125I]-BZA; conditions: in vivo
Mus musculus [14] = experiment: Tumor to liver radioactivity ratio was determined in mice at 3h after (iv) administration in presence of [125I]-BZA; conditions: in vivo
Mus musculus [15] = experiment: Biodistribution in tumor was determined at 3h in mice bearing C57B16 murine melanoma after (i.v.) administration; conditions: in vivo, iv; procedure, shortened: as §1
Mus musculus [16] = experiment: Tumor to lung radioactivity ratio was determined in mice at 1 hr after (iv) administration in presence of [125I]-BZA; conditions: in vivo

## CCN(CC)CCNC(=O)c1ccc([125I])cc1
Mus musculus [1]
  Ratio: 4.94
Mus musculus [2]
  Ratio: 17.58
Mus musculus [3]
  Ratio: 7.79
Mus musculus [4]
  Ratio: 6.55
Mus musculus [5]
  Ratio: 37.33
Mus musculus [6]
  Ratio: 1.12
Mus musculus [7]
  Ratio: 0.69
Mus musculus [8]
  Ratio: 3.83
Mus musculus [9]
  ID/g: 3.53%
Mus musculus [10]
  Ratio: 15.82
Mus musculus [11]
  ID/g: 0.79%
Mus musculus [12]
  ID/g: 6.75%
Mus musculus [13]
  Ratio: 2.13
Mus musculus [14]
  Ratio: 1.1
Mus musculus [15]
  ID/g: 3.85%
Mus musculus [16]
  Ratio: 0.62
